The results in this text go back to PMC4834983 (Journal of medicinal chemistry, 2015).

Series [1] relates to SF295 cells. Put plainly: CyQuant cell proliferation assay. To be noted: Homo sapiens, SF-295, 72 h, read-out: IC50 cell proliferation SF295. It counts as cell-based. The method in brief:
(§1)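 CyQuant DNA-dye proliferation assay on cultured cells after 72 h exposure to test compound. Viability expressed relative to DMSO-treated control cells.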

In series [2] the test system is U373MG cells. Nature of the series: CyQuant cell proliferation assay. To be noted: Homo sapiens, U373 MG, 72 h, read-out: IC50 cell proliferation U373MG. Format: cell-based. The method in brief:
as §1

Series [3] deals with MCF-7 cells. Put plainly: CyQuant cell proliferation assay. Format: cell-based. To be noted: Homo sapiens, MCF7, 72 h, read-out: IC50 cell proliferation MCF-7. A digest of the protocol: as §1
Series [4] concerns pYStat3. Nature of the series: Immunoblotting of pStat3 in treated U251MG cells. It counts as cell-based, human. To be noted: 5 μM, glioma cells, immunoblotting. The method in brief:
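Whole-cell lysates from U251MG cells given test compound at 5 μM for 0–24 h, or at 0–5 μM for 2 h. Immunoblotted for pY705Stat3 and total Stat3, with GAPDH as loading reference.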
On the technique in general: A western blot detects proteins with antibodies after separation by electrophoresis.

For series [5], the system named is Stat5:Stat5. Put plainly: Cell-free EMSA, EGF-stimulated NIH3T3/hEGFR nuclear extracts, MGFe probe. To be noted: 5 μM, 30 min pre-incubation. Format: biochemical, mouse. The method in brief: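 Nuclear extracts from EGF-stimulated NIH3T3/hEGFR fibroblasts, containing active Stat1, Stat3 and Stat5, preincubated with 5 μM test compound for 30 min at room temperature. Then incubated 30 min with 32P-labelled probe before EMSA: hSIE (Stat1/Stat3 binding) or MGFe (bovine β-casein element; Stat1/Stat5 binding). STAT:DNA bands quantified as percent of control.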
For orientation: In EMSA bound probe runs differently from free probe, usually more slowly.

Series [6] deals with G22 cells. Nature of the series: Growth of glioma patient-derived xenograft cells in vitro. Format: cell-based. To be noted: Homo sapiens, read-out: inhibitory activity against growth of G22 cells. (In xenograft studies the graft and the host belong to different species.)
The test system of series [7] is G12 cells. Described as above. Format: cell-based. To be noted: Homo sapiens, read-out: inhibitory activity against G12 cell growth.
The test system of series [8] is U251MG subcutaneous tumor xenografts. Nature of the series: Subcutaneous glioma xenograft tumor growth. Format: in vivo, mouse. To be noted: 2 mg/kg, oral gavage, 33 days. A digest of the protocol:
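Female athymic nude mice, 4 weeks old, injected subcutaneously in the left flank with 7.3 ×10^6 U251MG cells in PBS/matrigel. At 20 days (tumours 170–250 mm3), mice grouped by matched mean tumour size. Dosed 2 mg/kg by oral gavage in 1% DMSO vehicle, three times weekly, for 33 days. Caliper volumes (V = 0.52 × a2 × b) and body weights recorded; paired t test against vehicle.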

The nature of series [9]: Body weights and signs of toxicity in tumor-bearing mice. To be noted: 2 mg/kg, oral gavage, 33 days. Format: in vivo.
The test system of series [10] is U251MG cells. Nature of the series: Colony survival assay. It counts as cell-based, human. To be noted: 1 μM, treated once. A digest of the protocol:
(§2)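 Cells seeded as single cells at 250 per well and treated once the next day with test compound (0–5 μM) for 72 h. Grown until large colonies were visible: 1 week for NIH3T3, 2 weeks for U251MG. Colonies stained with crystal violet for 4 h and counted.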

The test system of series [11] is NIH3T3 cells. Put plainly: Colony survival assay. To be noted: 2.5 μM or less. Format: cell-based, mouse. The method in brief: as §2
The test system of series [12] is U251MG cells. Put plainly: Scratch assay for migration. It counts as cell-based, human. To be noted: 5 μM, 19-h treatment. A digest of the protocol: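 Sub-confluent U251MG monolayers wounded with pipette tips and treated once with test compound (0–5 μM) or DMSO vehicle. Cells allowed to migrate into the denuded area over 19 h, then imaged by microscopy at 10×.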

The test system of series [13] is U251MG cells. Nature of the series: Cell cycle distribution analysis. It counts as cell-based, human. To be noted: 15 h treatment. A digest of the protocol:
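U251MG cells synchronised by double thymidine block (2 mM) and released for 9 h, then given DMSO or 8 μM test compound for 15 h. Fixed overnight at −20 °C in 70% ethanol/3% FBS in PBS. Stained in PI/RNase buffer for 15 min at room temperature, then DNA content measured by flow cytometry.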

The subject of series [14] is U251MG cells. Put plainly: Immunofluorescence staining/confocal microscopy of mitosis. To be noted: 15 h treatment. It counts as cell-based, human. The method in brief:
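U251MG cells on coverslips synchronised by double thymidine block (2 mM) and released for 9 h. Then given DMSO, 100 nM paclitaxel or 8 μM test compound for 15 h. Fixed in 4% paraformaldehyde, permeabilised with 0.1% digitonin and blocked in 0.2% BSA. Stained with anti-β-tubulin (1:350) and anti-MAP1B (1:300) for 1 h at room temperature, then fluorescent secondaries and DAPI; confocal imaging.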

For series [15], the system named is G22 cells. Put plainly: 3D spheroid assay. To be noted: 5 μM, treated once. Format: cell-based, human.
The subject of series [16] is pStat3. Nature of the series: Immunoblotting of pStat3 in patient-derived xenograft cells. Format: cell-based, human. To be noted: 5 μM, 3 h. The method in brief:
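Glioma patient-derived xenograft G22 cells (DMEM, 5–10% heat-inactivated FBS) given 5 μM test compound for 0–24 h. Whole-cell lysates immunoblotted for pStat3 and Stat3, with GAPDH as loading reference.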

In series [17] the test system is pStat1. Nature of the series: Immunoblotting, EGF-stimulated NIH3T3/hEGFR fibroblasts. To be noted: 5 μM pre-treatment. Format: cell-based, mouse. A digest of the protocol:
(§3)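 NIH3T3/hEGFR fibroblasts pretreated with or without 5 μM test compound for 3 h, then stimulated with 1 μg/ml EGF for 12 min. Whole-cell lysates, equal total protein, immunoblotted for pStat1/Stat1, pStat5/Stat5 and pErk1/2/Erk1/2.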

In series [18] the test system is pStat5. The series is described as above. Format: cell-based, mouse. To be noted: 5 μM pre-treatment. The method in brief: as §3
For series [19], the system named is pErk1/2MAPK. Described as above. It counts as cell-based, mouse. To be noted: 5 μM pre-treatment. The method in brief:
as §3

Series [20] has as its system pErk1/2MAPK. Nature of the series: Immunoblotting, U251MG glioma cells. It counts as cell-based, human. To be noted: 5 μM. The method in brief: (§4)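 U251MG cells given 5 μM test compound for 0–24 h. Whole-cell lysates of equal total protein immunoblotted for pErk1/2, Erk1/2, pS-Akt, Akt, pJAK2, JAK2, SOCS3 and PTP1B, with β-actin or GAPDH as loading reference.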
The subject of series [21] is suppressors of cytokine signaling (SOCS)3. Put plainly: Immunoblotting, U251MG glioma cells. Format: cell-based, human. To be noted: 5 μM. The method in brief: as §4
The subject of series [22] is protein tyrosine phosphatase (PTP)1B. Put plainly: Immunoblotting, U251MG glioma cells. It counts as cell-based, human. To be noted: 5 μM. The method in brief:
as §4

In series [23] the test system is NIH3T3/v-Src fibroblasts. Put plainly: Trypan blue exclusion viable cell counting. Format: cell-based, mouse. To be noted: 1 and 2.5 μM. A digest of the protocol: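 Cells in culture treated once with increasing concentrations of test compound for 0–96 h. Harvested every 24 h, and viable cells counted by trypan blue exclusion under phase-contrast microscopy.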

As for `C/C=C(\C)C(=O)OCC1=C2/C(=C\[C@@]3(C)CC[C@](O)(O3)[C@H](C)C[C@@H]2O)OC1=O` [Compound 22], the IC50 in [1] was 7.4 to 18.3 µM; in series [2], 6.6 to 8.2 µM; in series [3], 4.8 to 9.6 µM. Further, in series [4], the “effect on pStat3 in treated tumor cells” value is on record as “strongly inhibited”. For the same compound, the “effect on Stat5:Stat5 activity, cell-free EMSA” value in series [5] is “weak effects”. Moreover, the results for the inhibition at 5 µM in [6] and in series [7] were 45 to 60% and 25 to 35%, respectively. For the same compound, the “growth of subcutaneous U251MG xenografts” value in series [8] is reported as “inhibited growth”. Also, in series [9], the “body weights or obvious signs of toxicity” value is reported as “No significant changes”. The U251MG colony formation result in series [10] is recorded as “completely inhibited”. The “effects on NIH3T3 colony numbers” value in series [11] is “moderate or none”. Besides, the “migration into the denuded area” value in series [12] was “slowed migration”. Further, in series [13], the cell cycle distribution entry was “induced G2/M accumulation”. For the same compound, the “chromatid structures and sister-chromatids segregation (mitosis)” value in [14] was “caused defects”. Besides, in series [15], the 3D spheroid growth entry is on record as “decreased 3D spheroid growth”. Besides, the “effect on Phospho-Stat3 in G22 cells” value in [16] is listed as “strongly inhibited”. Besides, the “effect on EGF-stimulated pStat1 levels” value in series [17] was “no effect”. The “effect on EGF-stimulated pStat5 levels” value in series [18] is “no effect”. Further, in series [19], the “effect on EGF-stimulated pErk1/2MAPK levels” value is “no effect”. Besides, the “effect on pErk1/2MAPK levels” value in series [20] is on record as “no effects”. In series [21], the “effect on SOCS3 levels” value is reported as “no effects”. In series [22], the “effect on PTP1B levels” value is recorded as “no effects”. Also, in [23], the “growth of NIH3T3/v-Src over normal NIH3T3 fibroblasts” value is reported as “preferential inhibition of growth”.
